Data: ChEMBL document CHEMBL1121802, “Imine analogues of tricyclic antidepressants” (1981)

What was measured:
Assay type in all cases: functional
Mus musculus [1] = experiment: The effect on 24-hour mortality in mice following oral administration
Mus musculus [2] = experiment: The effect on electroshock protection in mice following oral administration
Outline: (§1)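 Observed at 0.5, 2, 5 and 24 h for ataxia (abnormal gait/imprecise movement), pupil diameter (dissecting microscope, 20×, micrometer), excitement (spontaneous running/jumping) and electroshock protection (corneal electrodes at 2 and 5 h). ED50 by Thompson method.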

Mus musculus [3] = experiment: The effect on excitement was measured in mice following oral administration; outline: as §1
Mus musculus [4] = experiment: Compound was tested for antidepressant activity by determining the decreased exploratory activity in mice upon oral administration; 12-32
Outline: (§2)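 Mice given test drug orally; 30 min later challenged with tetrabenazine (methanesulfonate) 32 mg/kg ip in 0.05 M KCl pH 2.0. Scored 1 h after test drug for exploratory activity and ptosis; ptosis antagonism = lid closure <50% in both eyes exactly 2 s after placing mouse facing observer. ED50 calculated by Thompson method.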

Mus musculus [5] = experiment: Effect on pupil dilation was measured in mice upon oral administration; outline: as §1
Mus musculus [6] = experiment: The effect on ataxia in mice following oral administration; outline: as §1
Mus musculus [7] = experiment: Compound was tested for antidepressant activity by determining the reversal of tetrabenazine-induced ptosis upon oral administration; 7-22; outline: as §2
Mus musculus [8] = experiment: Compound was tested for antidepressant activity by determining the reversal of tetrabenazine-induced ptosis upon oral administration; 0.9-3.3; outline: as §2
Mus musculus [9] = experiment: Antidepressant activity by determining the decreased exploratory activity in mice upon oral administration; outline: as §2
Mus musculus [10] = experiment: Compound was tested for antidepressant activity by determining the decreased exploratory activity in mice upon oral administration; 7.9-16; outline: as §2
Mus musculus [11] = experiment: Compound was tested for antidepressant activity by determining the reversal of tetrabenazine-induced ptosis upon oral administration; 2.7-5.1; outline: as §2
Mus musculus [12] = experiment: Compound was tested for antidepressant activity by determining the reversal of tetrabenazine-induced ptosis upon oral administration; 0.7-1.9; outline: as §2
Mus musculus [13] = experiment: Compound was tested for antidepressant activity by determining the decreased exploratory activity in mice upon oral administration; 6.0-12.0; outline: as §2
Mus musculus [14] = experiment: Antidepressant activity by determining the reversal of tetrabenazine-induced ptosis upon oral administration; outline: as §2
Mus musculus [15] = experiment: Compound was tested for antidepressant activity by determining the decreased exploratory activity in mice upon oral administration; 34-158; outline: as §2
Mus musculus [16] = experiment: Compound was tested for antidepressant activity by determining the decreased exploratory activity in mice upon oral administration; 16-31; outline: as §2
Mus musculus [17] = experiment: Compound was tested for antidepressant activity by determining the reversal of tetrabenazine-induced ptosis upon oral administration; 6-21; outline: as §2
Mus musculus [18] = experiment: The effect on excitement was measured in mice upon ip administration
Mus musculus [19] = experiment: The effect on electroshock protection was measured in mice upon ip administration
Mus musculus [20] = experiment: The effect on 24-hour mortality was measured in mice upon ip administration
Mus musculus [21] = experiment: The effect on ataxia was measured in mice upon ip administration
Mus musculus [22] = experiment: Compound was tested for antidepressant activity by determining the reversal of tetrabenazine-induced ptosis upon oral administration; 2.2-6.2; outline: as §2
Mus musculus [23] = experiment: Compound was tested for antidepressant activity by determining the decreased exploratory activity in mice upon oral administration; 9.2-17; outline: as §2
Mus musculus [24] = experiment: Compound was tested for antidepressant activity by determining the reversal of tetrabenazine-induced ptosis upon oral administration; 27-60; outline: as §2
Mus musculus [25] = experiment: Compound was tested for antidepressant activity by determining the decreased exploratory activity in mice upon oral administration; 4.2-9.7; outline: as §2
Mus musculus [26] = experiment: Compound was tested for antidepressant activity by determining the reversal of tetrabenazine-induced ptosis upon oral administration; 2.0-3.1; outline: as §2
Mus musculus [27] = experiment: Compound was tested for antidepressant activity by determining the reversal of tetrabenazine-induced ptosis upon oral administration; 0.8-2.6; outline: as §2
Mus musculus [28] = experiment: Compound was tested for antidepressant activity by determining the decreased exploratory activity in mice upon oral administration; 4.1-12; outline: as §2
Mus musculus [29] = experiment: Compound was tested for antidepressant activity by determining the reversal of tetrabenazine-induced ptosis upon oral administration; 84-110; outline: as §2
Mus musculus [30] = experiment: Compound was tested for antidepressant activity by determining the decreased exploratory activity in mice upon oral administration; outline: as §2
Mus musculus [31] = experiment: Compound was tested for antidepressant activity by determining the reversal of tetrabenazine-induced ptosis upon oral administration; 22-53; outline: as §2
Mus musculus [32] = experiment: Compound was tested for antidepressant activity by determining the decreased exploratory activity in mice upon oral administration; 1.2-5.5; outline: as §2
Mus musculus [33] = experiment: Compound was tested for antidepressant activity by determining the reversal of tetrabenazine-induced ptosis upon oral administration; 0.3-1.2; outline: as §2
Mus musculus [34] = experiment: Compound was tested for antidepressant activity by determining the reversal of tetrabenazine-induced ptosis upon oral administration; 3.0-12.0; outline: as §2
Mus musculus [35] = experiment: Compound was tested for antidepressant activity by determining the reversal of tetrabenazine-induced ptosis upon oral administration; 1.3-2.7; outline: as §2
Mus musculus [36] = experiment: Compound was tested for antidepressant activity by determining the decreased exploratory activity in mice upon oral administration; 4.7-17; outline: as §2
Mus musculus [37] = experiment: Compound was tested its antidepressant activity by determining the decreased exploratory activity in mice upon oral administration; 1.1-2.1; outline: as §2
Mus musculus [38] = experiment: Compound was tested for antidepressant activity by determining the reversal of tetrabenazine-induced ptosis upon oral administration; 0.5-0.9; outline: as §2
Mus musculus [39] = experiment: Compound was tested for its antidepressant activity by determining the decreased exploratory activity in mice upon oral administration; 8.1-15.4; outline: as §2
Mus musculus [40] = experiment: Compound was tested for antidepressant activity by determining the reversal of tetrabenazine-induced ptosis upon oral administration; 1.1-1.8
Mus musculus [41] = experiment: Compound was tested for antidepressant activity by determining the decreased exploratory activity in mice upon oral administration; 2.7-4.6

Row | Compound | ED50 (Mus musculus [1]) [mg/kg] | ED50 (Mus musculus [2]) [mg/kg] | ED50 (Mus musculus [3]) [mg/kg] | ED50 (Mus musculus [5]) [mg/kg] | ED50 (Mus musculus [6]) [mg/kg] | further results
1 | CN(C)CC/N=C1\c2ccccc2CNc2ccccc21 | 300 | > 324 | > 324 | 36 | 36 | ED50 (Mus musculus [4]): 20 mg/kg; ED50 (Mus musculus [7]): 12 mg/kg
2 | CN(C)CCCN=C1c2ccccc2C2CC2c2ccccc21 (stereo not drawn) | 200 | > 324 | > 324 | 12 | 12 | ED50 (Mus musculus [8]): 1.7 mg/kg; ED50 (Mus musculus [9]): > 81 mg/kg
3 | CN(C)CC/N=C1\c2ccccc2C2CC2c2ccc(Cl)cc21 (stereo not drawn) | 200 | 200 | 60 | 12 | 20 | ED50 (Mus musculus [10]): 11.2 mg/kg; ED50 (Mus musculus [11]): 3.7 mg/kg
4 | CCNCCN=C1c2ccccc2C2CC2c2ccccc21 (stereo not drawn) | 200 | > 324 | > 324 | 36 | 36 | ED50 (Mus musculus [12]): 1.1 mg/kg; ED50 (Mus musculus [13]): 8.4 mg/kg
5 | CN(C)CCN=c1c2ccccc2oc2ccccc12 | 300 | > 324 | 60 | > 324 | 60 | ED50 (Mus musculus [14]): > 125 mg/kg; ED50 (Mus musculus [15]): 73 mg/kg
6 | CN(C)CC/N=C1\c2ccccc2CN(C)c2ccccc21 | 60 | 200 | > 324 | 60 | 60 | ED50 (Mus musculus [16]): 22 mg/kg; ED50 (Mus musculus [17]): 11 mg/kg
7 | c1ccc2c(c1)CCc1ccccc1C2=NCCN1CCOCC1 |  |  |  | 100 |  | ED50 (Mus musculus [18]): > 324 mg/kg; ED50 (Mus musculus [19]): 300 mg/kg; ED50 (Mus musculus [20]): 300 mg/kg; ED50 (Mus musculus [14]): > 125 mg/kg; ED50 (Mus musculus [21]): 200 mg/kg; ED50 (Mus musculus [9]): > 125 mg/kg
8 | CN(C)CCN=C1c2ccccc2C2C(c3ccccc31)C2(F)F (stereo not drawn) | > 324 | 200 | > 324 | 200 | 60 | ED50 (Mus musculus [22]): 3.7 mg/kg; ED50 (Mus musculus [23]): 12.5 mg/kg
9 | CN(C)CC/N=C1\c2ccccc2CS(=O)(=O)c2ccccc21 | > 324 | > 324 | 200 | 36 | 200 | ED50 (Mus musculus [24]): 40 mg/kg; ED50 (Mus musculus [9]): > 125 mg/kg
10 | CN(C)CCN=c1c2ccccc2ccc2ccccc12 | 36 | > 324 | 7 | 4 | 4 | ED50 (Mus musculus [25]): 6.4 mg/kg; ED50 (Mus musculus [26]): 2.5 mg/kg
11 | CCN(CC)CCN=C1c2ccccc2C2CC2c2ccccc21 (stereo not drawn) | 200 | 100 | > 324 | 36 | 36 | ED50 (Mus musculus [27]): 1.4 mg/kg; ED50 (Mus musculus [28]): 6.9 mg/kg
12 | CN(C)CCCN=c1c2ccccc2sc2ccccc12 | 200 | > 324 | 60 | 60 | 60 | ED50 (Mus musculus [29]): 96 mg/kg; ED50 (Mus musculus [30]): 125 mg/kg
13 | c1ccc2c(c1)C(=NCCN1CCCCC1)c1ccccc1C1CC21 (stereo not drawn) | 200 | > 324 | > 324 | > 324 | 12 | ED50 (Mus musculus [31]): 34 mg/kg; ED50 (Mus musculus [9]): > 125 mg/kg
14 | CNCCN=C1c2ccccc2C2CC2c2ccccc21 (stereo not drawn) | 300 | 300 | > 324 | 60 | 36 | ED50 (Mus musculus [32]): 2.6 mg/kg; ED50 (Mus musculus [33]): 0.6 mg/kg
15 | CN(C)CC/N=C1\c2ccccc2COc2ccccc21 | 200 | 60 | > 324 | 20 | 36 | ED50 (Mus musculus [34]): 6 mg/kg; ED50 (Mus musculus [30]): 33 mg/kg
16 | CN(C)CCN=C1c2ccccc2CCc2ccccc21 | 100 | 36 | > 324 | 20 | 20 | ED50 (Mus musculus [35]): 1.9 mg/kg; ED50 (Mus musculus [36]): 9 mg/kg
17 | NCCN=C1c2ccccc2C2CC2c2ccccc21 (stereo not drawn) | 200 | 100 | > 324 | 100 | 60 | ED50 (Mus musculus [37]): 1.5 mg/kg; ED50 (Mus musculus [38]): 0.7 mg/kg
18 | CN(C)CC/N=C1\c2ccccc2CCc2ccc(Cl)cc21 (mixture of isomers) | 100 | 60 | > 324 | 36 | 20 | ED50 (Mus musculus [14]): 4.9 mg/kg; ED50 (Mus musculus [39]): 11.2 mg/kg
19 | CN(C)CCC=C1c2ccccc2CCc2ccccc21 [AMITRIPTYLINE] | 190 | 43 | > 324 | 23 | 14 | ED50 (Mus musculus [40]): 1.4 mg/kg; ED50 (Mus musculus [41]): 3.5 mg/kg
